Activity calls are given as the source filed them. The calls are words filed in the database; no cut-off is given here.
Experiments:
Primary neuron [1] = experiment: Neuroprotective activity against oxygen-glucose deprivation-induced cell death in Sprague-Dawley rat primary neuronal cells assessed as cell viability at 1 to 250 uM treated at onset of recovery period and measured at 24 hrs of recovery by MTT assay relative to control; assay type: functional, cell-based
Procedure, shortened: (§1)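 Rat cortical neurons from E16–17 Sprague-Dawley embryos, used at 6–7 days in serum-free medium. OGD: glucose-free medium bubbled with 95% N2/5% CO2, <0.1% O2, 6.5% CO2, 37 °C, 4 h. Compound added at start of 24 h normoxic recovery. Viability by MTT (0.2 mg/mL, 1.5 h), lysis with HCl/SDS, read at 595/690 nm, relative to 100% control. Four to eight culture batches, each in quadruplicate.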

[2] = Neuroprotective activity against oxygen-glucose deprivation-induced cell death in Sprague-Dawley rat primary neuronal cells assessed as cell viability at 250 uM treated at onset of recovery period and measured at 24 hrs of recovery by MTT assay relative to control; assay type: functional; conditions: Primary neuron, read-out: Activity; procedure, shortened: as §1
[3] = Antioxidant activity assessed as hydroxyl radical scavenging activity at 0.1 mM measured after 30 mins; assay type: functional
Procedure, shortened: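 Hydroxyl radicals from Fe3+/ascorbic acid: EDTA 0.1 mM, Fe3+ 167 μM, DMSO 33 mM, compound 0.1 mM and ascorbic acid 10 mM in 50 mM phosphate buffer pH 7.4. Incubated 37 °C for 30 min, stopped with 17% w/v TCA. Read-out is inhibition of formaldehyde formation, given as % scavenging. Trolox as reference.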

Lipoxygenase = Lipoxygenase (Glycine max, UniProt Q39829); experiment: Inhibition of soybean lipoxygenase using sodium linoleate as substrate by UV-based analysis
Procedure, shortened: (§2)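 Soybean lipoxygenase (enzyme 1/9 ×10⁻⁴ w/v in saline) incubated at rt with 0.1 mM sodium linoleate and compound in DMSO, at several concentrations from 1 to 100 µM diluted from 10 mM stock. Conversion to 13-hydroperoxylinoleic acid recorded at 234 nm; IC50 derived. NDGA as reference inhibitor.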

[4] = Antioxidant activity assessed as DPPH free radical scavenging activity at 0.1 mM measured after 20 to 60 mins; assay type: functional
Procedure, shortened: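 DPPH 0.1 mM in absolute ethanol with compound at 0.1 mM final (from DMSO). Absorbance at 517 nm recorded after 20 and 60 min at rt. NDGA as standard.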

[5] = Antioxidant activity assessed as superoxide anion scavenging activity at 0.1 mM pH 7.4 after 10 mins by NBT assay; assay type: functional
Procedure, shortened: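 Superoxide generated by xanthine/xanthine oxidase (0.07 U/mL) in 0.1 M phosphate buffer pH 7.4 containing NBT and compound at 0.1 mM final. After 10 min at rt, absorbance read at 560 nm. Caffeic acid as standard.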

[6] = Antioxidant activity assessed as inhibition of linoleic acid peroxidation activity at 10 uL; assay type: functional; parameters: scale not given: the % may be the effect or the level left
Procedure, shortened: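 AAPH-initiated peroxidation of sodium linoleate dispersion (16 mM, 10 μL) in 0.05 M phosphate buffer pH 7.4 at 37 °C under air. Initiator was 50 μL of 40 mM AAPH, with 10 μL compound added. Conjugated diene hydroperoxide followed at 234 nm. Trolox as reference.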

[7] = Neuroprotective activity against oxygen-glucose deprivation-induced cell death in Sprague-Dawley rat primary neuronal cells assessed as cell viability at 100 uM treated at onset of recovery period and measured at 24 hrs of recovery by MTT assay relative to control; assay type: functional; conditions: Primary neuron, read-out: Activity; procedure, shortened: as §1
[8] = Antioxidant activity assessed as ABTS radical cation scavenging activity by measuring trolox equivalents at 10 uL after 1 min; assay type: functional
Procedure, shortened: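 ABTS radical cation made from 2 mM aqueous ABTS plus 0.17 mM potassium persulfate in 20 mM phosphate buffer pH 7.4, kept 12–16 h dark at rt. Diluted with ethanol to A734 0.70, then mixed with 10 μL compound from 10 mM stock. Absorbance read at rt 1 min after mixing. Trolox as standard.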

Primary neuron [9] = experiment: Neuroprotective activity against oxygen-glucose deprivation-induced cell death in Sprague-Dawley rat primary neuronal cells assessed as cell viability at 1 to 100 uM treated at onset of recovery period and measured at 24 hrs of recovery by MTT assay relative to control; assay type: functional, cell-based; procedure, shortened: as §1
[10] = Antiinflammatory activity assessed as NO release at 100 uM after 60 mins in presence of L-cysteine by Griess reagent-based relative to control; assay type: functional
Procedure, shortened: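 NO-release test: compound at 100 μM final (from DMSO) in 50 mM phosphate buffer pH 7.4 containing 1 mM L-cysteine, 60 min at 37 °C. Reaction mixture then treated with Griess reagent, left 10 min at rt, absorbance read at 540 nm. Sodium nitroprusside as standard. Mean of three to four determinations.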

[11] = Neuroprotective activity against oxygen-glucose deprivation-induced cell death in Sprague-Dawley rat primary neuronal cells assessed as cell viability at 10 uM treated at onset of recovery period and measured at 24 hrs of recovery by MTT assay relative to control; assay type: functional; conditions: Primary neuron, read-out: Activity; procedure, shortened: as §1
[12] = Neuroprotective activity against oxygen-glucose deprivation-induced cell death in Sprague-Dawley rat primary neuronal cells assessed as cell viability at 50 uM treated at onset of recovery period and measured at 24 hrs of recovery by MTT assay relative to control; assay type: functional; conditions: Primary neuron, read-out: Activity; procedure, shortened: as §1
Primary neuron [13] = experiment: Neuroprotective activity against oxygen-glucose deprivation-induced cell death in Sprague-Dawley rat primary neuronal cells assessed as cell viability at 0.3 to 100 uM treated at onset of recovery period and measured at 24 hrs of recovery by MTT assay relative to control; assay type: functional, cell-based; procedure, shortened: as §1
Primary neuron [14] = experiment: Neuroprotective activity against oxygen-glucose deprivation-induced cell death in Sprague-Dawley rat primary neuronal cells assessed as cell viability at 1 to 10 uM treated at onset of recovery period and measured at 24 hrs of recovery by MTT assay relative to control; assay type: functional, cell-based; procedure, shortened: as §1
Rattus norvegicus = experiment: Antiinflammatory activity in Fisher 344 rat model of carrageenan-induced edema assessed as inhibition of carrageenan-induced paw edema at 0.01 mmol/kg, ip dosed simultaneously with carrageenan injection relative to control; assay type: functional; conditions: Fisher 344, ip
Procedure, shortened: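 Fisher 344 rats (150–200 g), both sexes. Edema was induced by intradermal injection of 0.1 mL 2% carrageenan in water into the right hind paw. Compound was suspended in water with a few drops of Tween 80. Rats were euthanized 3.5 h later. The injected-minus-uninjected paw weight difference was compared with water or Tween-water controls as % inhibition. Mean of two experiments, n = 6 each.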

Mus musculus [15] = experiment: Neuroprotective activity in C57BL/6 mouse model of transient middle cerebral artery occlusion-induced ttransient focal cerebral ischemia assessed decrease in size of ischemic lesion at 40 mg/kg, ip measured after 48 hrs post dose relative to control; assay type: functional, organism-based
Mus musculus [16] = experiment: (§3) Neuroprotective activity in C57BL/6 mouse model of ischemia-induced cerebral ischemia model assessed as reduction in apoptosis in cortical region at 40 mg/kg, ip administered at onset of reperfusion period and measured at 5 days reperfusion post ischemia by TUNNEL assay relative to control; assay type: functional, organism-based
Mus musculus [17] = experiment: as §3, with “assessed” for “assessed as”, “neuronal cell death” for “apoptosis”, “hippocampal CA1” for “cortical”, “Fluoro-Jade-staining” for “TUNNEL”, “assay based” for “assay”; assay type: functional, organism-based
Mus musculus [18] = experiment: Neuroprotective activity in C57BL/6 mouse model of ischemia-induced cerebral ischemia model assessed reduction in neurodeficit score at 40 mg/kg, ip administered at onset of reperfusion period and measured at 5 days reperfusion post ischemia; assay type: functional, organism-based
Mus musculus [19] = experiment: Neuroprotective activity in C57BL/6 mouse model of ischemia-induced cerebral ischemia model assessed as reduction in apoptosis in hippocampal CA1 region at 40 mg/kg, ip administered at onset of reperfusion period and measured at 5 days reperfusion post ischemia by TUNNEL assay relative to control; assay type: functional, organism-based
Mus musculus [20] = experiment: as §3, with “assessed” for “assessed as”, “neuronal cell death” for “apoptosis”, “Fluoro-Jade-staining” for “TUNNEL”, “assay based” for “assay”; assay type: functional, organism-based
Mus musculus [21] = experiment: Neuroprotective activity in C57BL/6 mouse model of transient middle cerebral artery occlusion-induced ttransient focal cerebral ischemia assessed decrease in motor deficit by measuring improvement in grip strength at 40 mg/kg, ip measured after 48 hrs post dose by grip strength Test; assay type: functional; parameters: scale not given: the % may be the effect or the level left
Primary neuron [22] = experiment: Neuroprotective activity against oxygen-glucose deprivation-induced cell death in Sprague-Dawley rat primary neuronal cells assessed as cell viability at 0.5 to 250 uM treated at onset of recovery period and measured at 24 hrs of recovery by MTT assay relative to control; assay type: functional, cell-based; procedure, shortened: as §1
[23] = target: Lipoxygenase (Glycine max) (UniProt Q39829); experiment: Inhibition of soybean lipoxygenase at 1 to 100 uM using sodium linoleate as substrate by UV-based analysis relative to control; procedure, shortened: as §2
Primary neuron [24] = experiment: Neuroprotective activity against oxygen-glucose deprivation-induced cell death in Sprague-Dawley rat primary neuronal cells assessed as cell viability at 0.5 to 10 uM treated at onset of recovery period and measured at 24 hrs of recovery by MTT assay relative to control; assay type: functional, cell-based; procedure, shortened: as §1

Cc1ccc2nc(Cl)c(/C=[N+](\[O-])c3ccccc3)cc2c1
Activity (Primary neuron [1]): inactive

CC(C)(C)/[N+]([O-])=C/c1cc2ccccc2nc1O
viability at 250 µM [2]: 55%
Activity [3]: 99%
IC50 (Lipoxygenase): 36.5 µM
Activity [4]: inactive
Activity [5]: 23%
Activity [6]: 100%
viability at 100 µM [7]: 48.8%
Activity [8]: 6%

Cc1ccc2nc(O)c(/C=[N+](\[O-])C(C)(C)C)cc2c1
Activity (Primary neuron [1]): Active

Cc1ccc2ncc(/C=[N+](\[O-])Cc3ccccc3)cc2c1
Activity (Primary neuron [1]): Active

COc1nc2ccc(C)cc2cc1/C=[N+](\[O-])Cc1ccccc1
Activity (Primary neuron [9]): inactive

Cc1ccc2nc(Cl)c(/C=N/N)cc2c1
Activity (Primary neuron [1]): inactive

CC(C)(C)/[N+]([O-])=C/c1cc2ccccc2nc1Cl
Activity [3]: 97%
Activity (Primary neuron [9]): inactive
IC50 (Lipoxygenase): 32.5 µM
Activity [4]: 7%
Activity [5]: 16%
Activity [6]: inactive
Activity [10]: 7.5%
Activity [8]: inactive

COc1nc2ccccc2cc1/C=[N+](\[O-])Cc1ccccc1
Activity (Primary neuron [9]): inactive

[O-]/[N+](=C\c1cc2cc(O)ccc2nc1Cl)Cc1ccccc1
Activity (Primary neuron [1]): inactive

CC(Cc1ccc(O)c(O)c1)C(C)Cc1ccc(O)c(O)c1 (stereo unspecified) [NORDIHYDROGUAIARETIC ACID]
Activity [4]: 93%

Cc1ccc2nc(Cl)c(/C=[N+](\[O-])Cc3ccccc3)cc2c1
viability at 10 µM [11]: 55.4%
viability at 50 µM [12]: 56.8%

COc1ccc2nc(Cl)c(/C=[N+](\[O-])Cc3ccccc3)cc2c1
Activity [3]: 65%
Activity (Primary neuron [13]): inactive
IC50 (Lipoxygenase): 100 µM
Activity [4]: 3%
Activity [5]: 18%
Activity [6]: 100%
Activity [10]: 12.5%
Activity [8]: inactive

CNc1nc2ccc(C)cc2cc1/C=[N+](\[O-])Cc1ccccc1
Activity (Primary neuron [14]): inactive

O=C(O)/C=C/c1ccc(O)c(O)c1
Activity [5]: 15%

COc1ccc(OC)c2nc(Cl)c(/C=[N+](\[O-])Cc3ccccc3)cc12
Activity (Primary neuron [9]): inactive

COc1ccc2c(c1)c(CC(=O)O)c(C)n2C(=O)c1ccc(Cl)cc1 [INDOMETHACIN]
inhibition in vivo at 10 µmol/kg (Rattus norvegicus): 47%

CC(C)(C)/[N+]([O-])=C/c1ccc(S(=O)(=O)[O-])cc1S(=O)(=O)[O-].[Na+].[Na+]
Activity (Mus musculus [15]): inactive
viability at 250 µM [2]: 52.9%
Activity (Mus musculus [16]): inactive
Activity [3]: 94%
Activity (Mus musculus [17]): inactive
Activity (Mus musculus [18]): Active
Activity (Mus musculus [19]): inactive
IC50 (Lipoxygenase): 57.5 µM
Activity [4]: inactive
Activity [5]: inactive
Activity [6]: inactive
Activity [10]: 1%
Activity (Mus musculus [20]): inactive
Activity (Mus musculus [21]): 20.7%
Activity [8]: inactive

Cc1ccc2nc(O)c(/C=[N+](\[O-])Cc3ccccc3)cc2c1
Activity (Primary neuron [1]): Active

Cc1ccc2nc(Cl)c(/C=N/Cc3ccccc3)cc2c1
Activity (Primary neuron [22]): inactive

Cc1ccc2nc(Cl)c(/C=N/NCc3ccccc3)cc2c1
Activity (Primary neuron [1]): inactive

CC(C)(C)/[N+]([O-])=C/c1cc2ccccc2n2nnnc12
Activity (Primary neuron [9]): inactive

COc1ccc2nc(Cl)c(/C=[N+](/C)[O-])cc2c1
Activity [3]: 100%
inhibition [23]: 26%
Activity [4]: inactive
Activity [5]: 29%
Activity [6]: 100%
Activity [10]: 11%
Activity (Primary neuron [1]): inactive
Activity [8]: inactive

Cc1ccc2nc(N(C)C)c(/C=[N+](\[O-])Cc3ccccc3)cc2c1
Activity (Primary neuron [1]): Active

COc1ccc2nc(Cl)c(C=O)cc2c1
Activity (Primary neuron [9]): inactive

Cc1ccc2nc(Cl)c(/C=N/O)cc2c1
Activity (Primary neuron [22]): inactive

COc1ccc2cc(/C=[N+](\[O-])Cc3ccccc3)c(Cl)nc2c1
Activity (Primary neuron [9]): inactive

[O-]/[N+](=C\c1cc2ccccc2nc1Cl)Cc1ccccc1
Activity (Primary neuron [9]): inactive

Cc1ccc2nc(Cl)c(/C=N/C(C)(C)C)cc2c1
Activity (Primary neuron [1]): inactive

Cc1c(C)c2c(c(C)c1O)CCC(C)(C(=O)O)O2 (stereo unspecified)
Activity [3]: 73%
Activity [6]: 88%
Activity [8]: 91%

Cc1ccc2nc(Cl)c(/C=N/OCc3ccccc3)cc2c1
Activity (Primary neuron [24]): inactive

[O-]/[N+](=C\c1cc2cc(Cl)ccc2nc1Cl)Cc1ccccc1
Activity (Primary neuron [1]): inactive

— ChEMBL document CHEMBL4422671, “New Quinolylnitrones for Stroke Therapy: Antioxidant and Neuroprotective ( Z)- N- tert-Butyl-1-(2-chloro-6-methoxyquinolin-3-yl)methanimine Oxide as a New Lead-Compound for Ischemic Stroke Treatment” (J Med Chem, 2019)
